PPC-1+TRAIL kill – compounds killing PPC-1 cancer cells with TRAIL present, primary screen, TRAIL potentiator project, ATPLite luminescence, uHTS | cell killing (% activity), % at 4 µM or 5 µM | PPC-1 cells + TRAIL, ATPLite viability luminescence | AID 1443, 2008 | 220,000 tested, 0.41% active;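 active means cell killing above 50% in the first pass at 4 µM, then a duplicate retest at 5 µM averaging 50% or more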;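 further: plate controls were cells with TRAIL plus DMSO for no effect and medium-only wells lacking cells for full effect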
C8 TRAIL sens – viability loss with TRAIL in NB7+C8 cells, primary screen, TRAIL sensitizer project, cell-based, ATPlite luminescence. inhibition (viability loss, TRAIL sensitization), % at 10 µM. 360,000 tested, 1% active;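 active means compounds causing at least 50% loss of cell viability in the single-dose screen, relative to plate controls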
FLuc act counter – FLuc activators, initial screening, artefact control for FLuc-dependent activation tests, biochemical, ATPlite luminescence. ATPlite luciferase biochemical, 10 min; 0 = ATP-free wells, 1 = DMSO control. 200,000 tested, under 10 active. Luciferin 4-monooxygenase (Photinus pyralis), P08659. activation factor at 10 µM. AID 1027, 2008;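 active means luciferase activation factor, scaled between plate controls, of at least 2 with compound at 10 µM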
Target sequence (P08659 whole entry, looked up): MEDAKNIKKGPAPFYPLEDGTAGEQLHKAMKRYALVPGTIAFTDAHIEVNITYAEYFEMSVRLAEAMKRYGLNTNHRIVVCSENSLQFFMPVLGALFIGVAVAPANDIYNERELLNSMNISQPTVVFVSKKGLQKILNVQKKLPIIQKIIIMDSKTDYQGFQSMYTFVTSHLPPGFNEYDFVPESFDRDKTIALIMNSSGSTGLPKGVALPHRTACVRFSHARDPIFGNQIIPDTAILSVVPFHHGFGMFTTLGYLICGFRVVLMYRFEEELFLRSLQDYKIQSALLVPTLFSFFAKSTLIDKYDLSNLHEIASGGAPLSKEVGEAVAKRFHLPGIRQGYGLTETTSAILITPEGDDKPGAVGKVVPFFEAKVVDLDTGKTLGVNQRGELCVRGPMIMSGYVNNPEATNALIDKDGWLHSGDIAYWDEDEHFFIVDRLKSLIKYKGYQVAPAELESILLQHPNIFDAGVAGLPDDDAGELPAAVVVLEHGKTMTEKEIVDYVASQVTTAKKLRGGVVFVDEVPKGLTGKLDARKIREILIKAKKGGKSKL
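System: cell-free luciferase reagent; medium: PBS as buffer for the ATP substrate; doses: test compounds dosed from 2 mM stocks in 100% DMSO; incubation: 10 min, room temperature; measured by: luminescence from luciferase reaction; read-out: luciferase activation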
FLuc inh counter – firefly luciferase enzyme inhibitors, primary screen, artefact control for luciferase-based inhibitor screens, biochemical, luminescence, ATPLite. Luciferin 4-monooxygenase (Photinus pyralis), P08659. 10 min. inhibition, % at 10 µM. 200,000 tested, 1.5% active. AID 1006, 2008;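 active means inhibition above about 50% when tested at 10 µM, limit read from the data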
PPC-1 tox – cytotoxicity in PPC-1 cells, confirmation, cytotoxicity control for TRAIL apoptosis potentiator project, cell-based, ATP content luminescence. shares compounds with PPC-1+TRAIL kill. AID 1447, 2008. cytotoxicity, % at 5 µM. PPC-1 viability, ATPlite luminescence, overnight. 1,200 tested, 50% active;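 active means reconfirmed compounds whose average cytotoxicity reaches 50% or more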;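 further: 0% = DMSO-treated cells and 100% = wells holding medium but no cells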
Numbers without * were called inactive; . = not tested or not shown. Rows were chosen to be rich in hits. Some 1.5% of all compounds tested hit in one or more screens of this group.

SMILES	PPC-1+TRAIL kill	C8 TRAIL sens	FLuc act counter	FLuc inh counter	PPC-1 tox
COC(=O)C1=C(N)Oc2cc(C)n(CCCn3ccnc3)c(=O)c2C1c1cccc(Cl)c1 (centres undefined)	6.8	-6.6	1	-0.3	-1.3
CC(C)Cc1nnc(NC(=O)CSc2ncn[nH]2)s1	21.1	-0.5	1	-3.1	.
CCOC(=O)/C(C#N)=C/c1cc(C)n(-c2ccc(C)cc2)c1C	14.3	27.8	0.6	41.6	.
CCOC(=O)C1=C(C)N(C)C(C)=C(C(=O)OCC)C1c1ccccc1	0.8	9.0	1	-1.3	.
CCOC(=O)c1cnc(Nc2nc3ccccc3o2)nc1CSc1nnc(C)s1	.	18.8	.	.	.
CCC(=O)NC(c1cccs1)c1ccc2cccnc2c1O (centres undefined)	28.2	47.6	1	3.5	21.7
Cc1cccc(C(=O)n2c(=S)nc3cc(C)ccn32)c1	77.8*	81.6*	.	.	79.4*
CC1CCCN(c2ncnc3c2cnn3-c2ccc(Cl)cc2)C1 (centres undefined)	78.5*	86.8*	.	.	79.2*
C/C(=N\NC(=O)c1ccccc1NC(=O)c1ccc(Cl)cc1)c1ccncc1	96.7*	93.7*	0	97.9*	96.7*
COc1cc2nc(CN(C)Cc3ccc(C(C)(C)C)cc3)[nH]c(=O)c2cc1OC	58.8*	65.0*	0.2	84.8*	58.1*
CCOc1ccc(OCC(=O)Nc2nccs2)cc1	47.1	65.6*	0.2	83.2*	51.5*
CN=c1scc(C)n1/N=C/c1ccc(O)cc1O	70.8*	67.5*	0.2	80.7*	71.3*
Cc1cc2nc3ccc(=[N+](C)C)cc-3sc2cc1N	71.5*	51.2*	.	.	71.9*
CN(C)S(=O)(=O)c1ccc(-c2ccccc2)cc1	-21.1	-1.8	1.1	-8.8	-18.9
CC(Oc1ccc(C(=O)c2ccccc2)cc1)C(=O)Nc1ccc(S(N)(=O)=O)cc1 (centres undefined)	18.8	8.7	1	-4.1	.
Cc1[nH]n(-c2ccccc2)c(=O)c1/C=N/Nc1nncc(-c2ccccc2)n1	62.6*	57.5*	0.1	85.1*	57.8*
Cc1cc(=O)[nH]c(N=N/C(=N/Nc2ccccc2C)c2ccccc2)n1	42.5	2.2	0.9	9.9	35.5
COc1ccc(C(=O)N/N=C/c2ccc(OC)c(COc3ccc(F)cc3)c2)cc1	.	-7.1	.	.	.
COc1ccc(-c2cn(Cc3ccc4c(c3)C(=O)c3ccccc3C4=O)nn2)cc1	.	-14.4	.	.	.
Cc1ccc(C(=O)Nc2cnc3ccccn3c2=O)cc1	37.7	8.7	0.8	15.6	.
O=C(CCn1cnc2ccccc2c1=O)Nc1cccc(Cl)c1	-18.5	10.0	1.1	-6.7	-35.2
CCN(CC)C(=O)CSc1ncnc2c(-c3cccs3)nsc12	4.5	10.7	1	2.6	3.8
CCc1sc(C(=O)N2CCc3ccccc32)cc1C	25.9	56.3*	0.4	62.7*	31.0
CCCCN(C(=O)CSc1nnc(Nc2ccc(C)c(C)c2)s1)c1c(N)n(Cc2ccccc2)c(=O)[nH]c1=O	32.8	43.5	0.4	63.0*	40.3
CCOC(=O)C(=O)Nc1nnc(Cc2ccc(OC)c(OC)c2)s1	9.6	-3.0	1.1	-5.7	.
SMILES	PPC-1+TRAIL kill	C8 TRAIL sens	FLuc act counter	FLuc inh counter	PPC-1 tox
CCCCN1C(=O)C(=O)c2cc(Cl)ccc21	.	12.0	.	.	.
Cc1nc(-c2cccc(NC(=O)c3ccco3)c2)cs1	.	-2.5	.	.	.
CC(=O)Nc1sc2c(c1-c1nc3ccccc3s1)CCN(C(C)C)C2	37.0	53.7*	1	-2.6	27.2
c1cc2c(cc1C1=NNC(=NC3CC3)SC1)OCCO2	88.6*	91.7*	0	96.3*	87.5*
CN(C)c1cccc(C(=O)N/N=C/c2ccccc2F)c1	61.5*	78.6*	0	95.1*	58.7*
ClCc1ncc(-c2ccc(Cl)cc2)o1	18.0	0.8	1.1	-7.0	17.1
COc1ccc(Cl)cc1C(=O)OCC(=O)c1ccc[nH]1	.	-11.1	.	.	.
O=C(NC(=S)N1CCN(c2ccc([N+](=O)[O-])cc2)CC1)c1ccccc1Cl	20.3	-1.7	1	-3.7	.
c1cncc(-c2nc3cc4ccccc4cc3[nH]2)c1	61.3*	66.3*	0.2	81.7*	65.6*
Cc1cc(Cl)c(S(=O)(=O)NC(C(=O)O)C(C)C)cc1OCC(=O)NC1CCCCC1 (centres undefined)	9.3	2.9	1.1	-5.9	.
O=C(N=Nc1c(O)[nH]c2ccccc12)c1ccc2c(c1)OCO2	91.5*	90.8*	0.1	93.1*	90.9*
Cc1cc2oc(=O)cc(-c3ccccc3)c2c(C)c1-c1ccc(O)cc1	.	-7.2	.	.	.
Cc1ccc(C)c(N(CC(=O)Nc2ccccc2C(=O)NCc2ccco2)S(=O)(=O)c2ccccc2)c1	22.9	2.4	1	-4.8	.
Fc1cccc(/C=N/Nc2ccccn2)c1	7.5	-12.2	0.8	20.7	.
CCCCn1c2c(c(=N)c3c1CCC3)CCC2	-3.2	12.3	1	1.0	.
CCOC(=O)c1ccc(NC(=O)CN2C(=O)CNC2=O)cc1	-12.7	-5.1	1	-0.3	.
Cc1cnc(C(=O)OCC(=O)Nc2ccc(Cl)cc2)cn1	4.8	8.0	1.1	-8.5	.
Cc1cc(Cl)c(S(=O)(=O)Nc2ccc(S(=O)(=O)N3CCOCC3)cc2)cc1OCC(N)=O	6.6	-1.8	1	-1.5	.
Cc1ccc(NCc2ccccc2O)cc1	-3.4	-3.2	1	-2.3	-7.1
CC(C)(C)c1ccc(C(=O)n2cnc3ccccc32)cc1	.	-4.1	.	.	.
COc1ccc2c(=O)c(-c3nc(C)cs3)coc2c1	44.9	66.4*	0.2	77.6*	56.8*
Cc1ccc(C#N)c(SCC(=O)Nc2nccs2)n1	54.5*	46.7	0.9	11.6	58.6*
Cc1ccccc1C1=NC(C(F)(F)F)(C(F)(F)F)c2c(n(C)c(=O)n(C)c2=O)N1	1.0	2.2	1.1	-5.8	.
O=C(CCCN1C(=O)CCC1=O)Nc1ccc2c(c1)OCO2	8.0	-1.6	1	2.3	9.1
O=C(CSc1nnc(-c2cccs2)o1)NCC1CN(Cc2ccccc2)CCO1 (centres undefined)	0.9	-13.7	1	-1.3	6.9
O=C1CCC(=O)N1c1nc2nc(-c3ccccc3)cc(-c3ccccc3)n2n1	10.8	3.4	1	3.3	-6.2
CCCC(C)NC(=O)c1cc(C(=O)OC)cc([N+](=O)[O-])c1 (centres undefined)	9.7	-1.3	1.1	-5.7	.
